High-throughput results from PubChem BioAssay.
PHOSPHO1 block: inhibitors of human PHOSPHO1 phosphatase. Q8TCT1. inhibition, % at 13.3 µM. recombinant PHOSPHO1, absorbance phosphatase assay. 1.1% of 290,000 active. AID 1565; in the data active means inhibition above about 60%
RanGTP-Imp inh: inhibitors of RanGTP-importin-beta interaction, primary screen, biochemical, FRET, CFP-Ran, YFP-importin-beta, homogeneous | cell-free CFP-Ran/YFP-importin-beta FRET ratio | inhibition, % (concentration not given with the values) | 1.1% of 300,000 active;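 active means more than half of the replicate wells show a fall in the fluorescence ratio signal beyond about 16%, limit read from the data, passing the limit was not always enough; inconclusive means exactly half of the replicate wells pass the set limit; inactive means fewer than half of replicates pass the limit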;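 further: 0% = DMSO wells and 100% = Ran loaded with GDP instead of GTP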
Efa HMGR inh: blocks class II HMG-CoA reductase of Enterococcus faecalis; purified E. faecalis HMGR, NADPH absorbance 340 nm kinetic; 0.41% of 190,000 active; inhibition, % at 10 µM;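 active means inhibition above a set limit, the median over all tested compounds plus 3 SD, cut at about 9.5% in these data; inconclusive means no clear call, values can overlap the other calls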;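 further: enzyme runs in reverse so mevalonate oxidation gives rising NADPH absorbance; 0% = complete reaction with DMSO and 100% = background rate lacking mevalonate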
Wee1 degr inh: blocks degradation of human Wee1 kinase; 1.2% of 220,000 active; AID 1321; HeLa Luc-Wee1K328M stability, luciferase luminescence; 100% = proteasome inhibitor MG132 effect; reporter increase, % at 5 µM;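 active means activation above the mean of all tested compounds plus 3 SD, set per screening run, cut at about 8.8% in these data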;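 further: cells exposed to compound for 20 h before luminescence read; 0% = DMSO alone and 100% = MG132 at 30 µM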
Runt-SMMHC FRET: blocks binding of human RUNX1 Runt domain to CBFb-SMMHC | Cerulean-Runt/Venus-CBFb-SMMHC FRET ratio 530/480, 1 h | inhibition, % at 20 µM | 0.74% of 220,000 active | AID 1434;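 active means mean inhibition across duplicate retests at 20 µM reaching about 50%, limit read from the data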;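 further: 0% = DMSO wells and 100% = wells with excess untagged CBFb-SMMHC; inhibitors lower the FRET ratio by blocking Runt binding to CBFb-SMMHC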
Runt-CBFb FRET: Runt domain-CBFb interaction inhibition; inhibition, % at 20 µM; Q01196+Q13951; Cerulean-Runt/Venus-CBFb FRET ratio 530/480, 1 h; 0.46% of 220,000 active;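 active means inhibition over about 50% at 20 µM in the single-dose screen, limit read from the data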;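 further: 0% = DMSO wells and 100% = excess unlabeled CBFb competitor control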
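Schedule: protein complex preformed 1 h, compound exposure 1 h, room temperature, dark; test system: Cerulean-labeled Runt domain protein; amount: 100 nM per protein; buffer or medium: Tris 50 mM pH 7.5, KCl, K2SO4, 0.01% BSA; read-out: loss of energy transfer signal; detection: FRET fluorescence; controls: 5 µM unlabeled CBFb as full-inhibition high control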
Starred values were filed as active, the others as inactive; ? = inconclusive; . = not tested or not shown. In the library only some 3.4% were active in any assay of this set; here they are far more common.

SMILES	PHOSPHO1 block	RanGTP-Imp inh	Efa HMGR inh	Wee1 degr inh	Runt-SMMHC FRET	Runt-CBFb FRET
C=CCSc1nnc(-c2cc(Br)ccc2N)c(=O)[nH]1	90*	-3	-4	-1	3	6
O=C(/C=C/c1ccccc1)c1ccccc1	8	4	-2	-3	-1	-1
Cc1csc(N2CCCC2c2nc3cc(C(F)(F)F)ccc3n2CCOCCO)n1 (stereo unspecified)	.	-2	.	.	.	.
CCCC(=O)Oc1ccc(C2NC(=O)c3ccccc3O2)cc1 (stereo unspecified)	29	-5	.	.	.	.
Cc1ccc(C)n1-c1nccc(-c2ccco2)n1	28	13	5	1	86*	32
Cc1nn(-c2ccccc2)c2c1P(=O)(O)/C(=C1\N(C)c3ccccc3C1(C)C)C=N2	6	29*	0	1	-63	-47
CN(C)S(=O)(=O)N(CC(=O)N1CCN(c2ccccc2)CC1)c1ccccc1	9	-7	-4	1	1	0
O=C(NCC(=O)N(Cc1ccccc1)C(C(=O)NC1CCCC1)c1cccnc1)c1ccco1 (stereo unspecified)	199*	7	-2	0	5	-3
Cn1cc(CN2CCN(Cc3ccccc3)C(CCO)C2)c(-c2ccccc2)n1 (stereo unspecified)	-46	10	-2	-4	2	-1
CC(=O)c1cccc(NC(=O)CSc2nc(N3CCOCC3)nc(N3CCOCC3)n2)c1	46	-3	.	.	.	.
Cc1ccc(Cn2cccc(-c3nc4ccccc4s3)c2=O)cc1	22	?	-5	1	134*	50
Cc1c(C=O)c(C=O)c(C)n1Cc1ccccc1	13	-6	-3	1	-4	2
CCOc1ccccc1CN1CCN(Cc2ccc3cccc(OC)c3n2)CC1CCO (stereo unspecified)	39	1	.	.	.	.
COc1ccc(OC)c(C2CC(=O)N3CN(c4cccc(Cl)c4)CSC3=C2C#N)c1 (stereo unspecified)	94*	-4	2	8	51	-8
CCc1nc2ccc(C(=O)N3CCN(c4ccccc4)CC3)cc2nc1CC	33	5	.	.	.	.
COc1ccc(Nc2nc(-c3sc(NC(C)=O)nc3C)cs2)cc1	73*	0	-4	1	1	10
CN1C(=O)Cc2cc(S(=O)(=O)N3CCOCC3)ccc21	-8	39*	-1	4	3	0
CN(C)/C=N/C1=C(C#N)C(c2ccc(Br)cc2)c2ccc3ccccc3c2O1 (stereo unspecified)	10	21*	.	.	.	.
O=C(O)CCC(=O)N1CCN(c2ccc(C(=O)c3ccc(F)cc3)cc2)CC1	12	3	1	1	-4	-1
CC(C)c1ccc(C2CC(=O)N3CN(C)CSC3=C2C#N)cc1 (stereo unspecified)	12	-2	-4	-2	40	15
Oc1ccc(CCNc2ncnc3ccc(Cl)cc23)cc1	10	0	.	.	.	.
C=CCn1c(-c2ccc(Cl)cc2)c[nH]c1=S	94*	-2	-1	1	9	7
Cn1c(CNC(=O)c2ccco2)nnc1SCC(=O)Nc1cccc(Br)c1	93*	1	-5	1	2	-3
COc1ccc(C(=O)N2CCCC(CCC(=O)NCc3ccccc3F)C2)c(OC)n1 (stereo unspecified)	18	1	.	.	.	.
Cc1cccc(NC(=O)C2CCN(C(=O)[C@@H]3Cc4ccccc4CN3)CC2)c1	26	4	.	.	.	.
SMILES	PHOSPHO1 block	RanGTP-Imp inh	Efa HMGR inh	Wee1 degr inh	Runt-SMMHC FRET	Runt-CBFb FRET
CCOc1cc(NS(=O)(=O)c2ccc(NC(C)=O)cc2)c(OCC)cc1NC(=O)C(C)C	-9	18*	5	1	8	3
CC1(C)CC(=O)C(Sc2nnc(-c3ccc(O)cc3)n2CC2CCCO2)C(=O)C1 (stereo unspecified)	85*	3	-3	-2	-1	1
CCOC(=O)N1CCN(C(=O)COc2ccc(S(=O)(=O)NC(C)C)cc2)CC1	20	-3	.	.	1	0
COc1ccc(CN(Cc2ccc(OC)cc2)S(=O)(=O)c2ccc(-n3cnnn3)c(C)c2)cc1	3	27*	-2	2	-1	-2
Cc1cc2nc(C)n(CCCN)c2cc1C	60*	0	-1	-1	-2	-2
COC(=O)[C@@H]1C[C@@]2(Br)c3ccccc3N(S(=O)(=O)c3ccccc3)[C@H]2N1C(=O)OC	.	-2	.	.	.	.
CC(C)(C)C(=O)NC(Nc1cccc2cccnc12)C(Cl)(Cl)Cl (stereo unspecified)	76*	0	0	-4	0	3
